Experimental data pooled from the literature.
Compare with care: the assays were run in different laboratories.
Organism: Staphylococcus epidermidis
Read-out: microbial growth

| Structure (SMILES) | technique | strain | time | MIC |
| --- | --- | --- | --- | --- |
| O=C(O)CN1C(=O)/C(=C/c2c3ccccc3c(-c3ccc(N(c4ccccc4)c4ccccc4)cc3)c3ccccc23)SC1=S | broth dilution | ATCC12228 | – | > 1000 µg/mL |
| NCCCC[C@H](N)C(=O)Nc1ccc(-n2nc(C(F)(F)F)cc2-c2ccc3c(c2)Nc2ccccc2S3)cc1 | broth dilution | ATCC35984 | 24 h | 4 µg/mL |
| CC(C)Oc1c(NC(=O)c2ccc(NC(=O)[C@H](CC(N)=O)NC(=O)c3ccc(NC(=O)c4ccc(C#N)s4)cc3)cc2)ccc(C(=O)Nc2ccc(C(=O)O)cc2)c1O | – | DSM28765 | – | 0.5 µg/mL |
| NCCCC[C@H](N)C(=O)Nc1ccc(-n2nc(C(F)(F)F)cc2-c2ccc3c(ccc4ccccc43)c2)cc1 | broth dilution | ATCC35984 | 24 h | 4 µg/mL |
| NC[C@H]1O[C@H](O[C@H]2[C@H](O)[C@@H](O[C@H]3O[C@H](CO)[C@@H](O)[C@H](N)[C@H]3O)[C@H](N)C[C@@H]2N)[C@H](N)C[C@@H]1O | broth dilution | 12228 | – | 0.78 µM |
| CN[C@H](CC(C)C)C(=O)N[C@H]1C(=O)N[C@@H](CC(N)=O)C(=O)N[C@H]2C(=O)N[C@H]3C(=O)N[C@H](C(=O)N[C@H](C(=O)O)c4cc(O)cc(O)c4-c4cc3ccc4O)[C@H](O)c3ccc(c(Cl)c3)Oc3cc2cc(c3O[C@@H]2O[C@H](CO)[C@@H](O)[C@H](O)[C@H]2O[C@H]2C[C@](C)(N)[C@H](O)[C@H](C)O2)Oc2ccc(cc2Cl)[C@H]1O | broth dilution | ATCC12228 | – | 0.98 µg/mL |
| O=C(Nc1ncc([N+](=O)[O-])s1)C1CCCCC1 | broth dilution | – | – | 31.3 µM |
| CC(C)Oc1c(NC(=O)c2ccc(NC(=O)c3ccc(NC(=O)[C@H](CC(N)=O)NC(=O)c4ccc(NC(=O)c5ccc(C#N)s5)cc4)cc3)c(OC(C)C)c2O)ccc(C(=O)O)c1O | – | DSM28765 | – | ≤ 0.03 µg/mL |
| O=C(O)CN1C(=O)/C(=C/c2c3ccccc3c(-c3ccc(N(c4ccccc4)c4ccccc4)cc3)c3ccccc23)NC1=S | broth dilution | ATCC12228 | – | > 1000 µg/mL |
| CC(C)Oc1c(-n2cc(-c3ccc(NC(=O)C(CC(N)=O)NC(=O)c4ccc(NC(=O)c5ccc(C#N)cc5)cc4)cc3)nn2)ccc(C(=O)Nc2ccc(C(=O)O)cc2)c1O (centres unmarked) | – | DSM28765 | – | 0.125 µg/mL |
| CC[C@H]1OC(=O)[C@H](C)[C@@H](O[C@H]2C[C@@](C)(OC)[C@@H](O)[C@H](C)O2)[C@H](C)[C@@H](O[C@@H]2O[C@H](C)C[C@H](N(C)C)[C@H]2O)[C@](C)(O)C[C@@H](C)C(=O)[C@H](C)[C@@H](O)[C@]1(C)O | broth dilution | 12228 | – | 0.78 µM |
